Experimental data from different studies.
Protocols differ between the studies behind these lines.
Target: Mitogen-activated protein kinase kinase kinase kinase 4 (MAP4K4, Homo sapiens, UniProt O95819)

| SMILES | test | setting | measurement | value |
| --- | --- | --- | --- | --- |
| Oc1cccc(-c2nc(N3CCOCC3)c3oc4ncccc4c3n2)c1 | cell-free assay | 0.5 µM | remaining signal | 91.4% |
| CSc1nc(C)c(-c2ccnc(Nc3ccc(N4CCOCC4)cc3)c2)[nH]1 | enzyme activity, inhibitor | 10 µM | inhibition | 77.9% |
| Oc1ccc(-c2nc(-c3ccncc3)c(-c3ccc(F)cc3)[nH]2)cc1 | cell-free assay | 0.5 µM | remaining signal | 86.5% |
| O=C(NC[C@@H]1[C@H]2CN(C(=O)OCc3cc(C(F)(F)F)cc(C(F)(F)F)c3)C[C@@H]12)c1ccc2[nH]nnc2c1 | cell-free assay, competition with immobilised ligand | 1 µM | remaining binding | 100% |
| Cc1ccc(C(=O)Nc2ccc(CN3CCN(C)CC3)c(C(F)(F)F)c2)cc1C#Cc1cnc2cccnn12 | enzyme activity, inhibitor | 23.5 nM | remaining activity | 27% |
| CCCS(=O)(=O)Nc1ccc(F)c(C(=O)c2c[nH]c3ncc(-c4ccc(Cl)cc4)cc23)c1F | enzyme activity, inhibitor | 1 µM | inhibition | < 10% |
| Nc1ncnc2occ(-c3ccc(NC(=O)Nc4cc(C(F)(F)F)ccc4F)cc3)c12 | cell-free assay, inhibitor | 20 µM | remaining signal | 0% |
| CN1CC(Oc2cnc(C#N)cc2-c2ccn3nc(NC(=O)C4CC4)cc3c2)C1 | enzyme activity, inhibitor | 1 µM | inhibition | 13% |
| CO[C@@H](C)c1c(Nc2ccc([C@@H](N(C)C(=O)C3CCS(=O)(=O)CC3)C(F)(F)F)cc2)cnc2cc(Cl)nn12 | cell-free assay, competition with immobilised ligand | 1 µM | remaining binding | 100% |
| COc1cc2c(N3CCN(C(=O)Nc4ccc(OC(C)C)cc4)CC3)ncnc2cc1OCCCN1CCCCC1 | cell-free assay | 0.5 µM | remaining signal | 96.6% |
| CCCCN(CCCC)C(=O)CN1C[C@H](c2cc(OC)c3c(c2)OCO3)[C@@H](C(=O)O)[C@@H]1CC(C)(C)CCC | cell-free assay, competition with immobilised ligand | 1 µM | remaining binding | 100% |
| COc1cc2ncnc(Nc3ccc(Oc4ccccc4)cc3C)c2cc1OC | enzyme activity, inhibitor | 1 µM | inhibition | 6% |
| Cc1ccc(Nc2nccc(N(C)c3ccc4c(C)n(C)nc4c3)n2)cc1S(N)(=O)=O | enzyme activity, inhibitor | 0.5 µM | remaining activity | 77.4% |
| Cc1c(NC(=O)c2cc(C(N)=O)nc3cc(F)ccc23)c(C(F)(F)F)nn1Cc1ccc(C(C)(C)C)cc1 | cell-free assay, competition with immobilised ligand | 1 µM | remaining binding | 76% |
| O=C(Nc1cnn(-c2csc(C(=O)NC3COC3)c2)c1)Nc1ccccc1Cl | enzyme activity, inhibitor | 5 µM | remaining activity | 81.1% |
| CN(C(=O)c1ccccc1)c1cc(N(C)c2ccc3c(c2)CCc2ccc(C(=O)NCCN4CCOCC4)cc2C3=O)ccc1F | cell-free assay, competition with immobilised ligand | 1 µM | remaining binding | 100% |
| CC(C)(C)c1nc2c(s1)c1nc(N)ncc1c1ccc(NS(=O)(=O)c3c(F)cccc3F)c(F)c12 | enzyme activity, inhibitor, radiometric | 1 µM | remaining activity | 95% |
